Assays:
[1] = molecular target: Abl T315I (Homo sapiens, UniProt P00519, T315I); experiment: Anti-protein kinase activity, Abl T315I; type: biochemical; settings: read-out: Anti-protein kinase activity (IC50) Abl T315I
[2] = molecular target: EGFR T790M /L858R (Homo sapiens, UniProt P00533, L858R/T790M); experiment: Anti-protein kinase activity, EGFR T790M/L858R; type: biochemical; settings: read-out: Anti-protein kinase activity (IC50) EGFR T790M /L858R
[3] = molecular target: FLT1 (Homo sapiens, UniProt P17948); experiment: Anti-protein kinase activity, FLT1; type: biochemical; settings: read-out: Anti-protein kinase activity (IC50) FLT1
Sequence of FLT1 (P17948 27-1338): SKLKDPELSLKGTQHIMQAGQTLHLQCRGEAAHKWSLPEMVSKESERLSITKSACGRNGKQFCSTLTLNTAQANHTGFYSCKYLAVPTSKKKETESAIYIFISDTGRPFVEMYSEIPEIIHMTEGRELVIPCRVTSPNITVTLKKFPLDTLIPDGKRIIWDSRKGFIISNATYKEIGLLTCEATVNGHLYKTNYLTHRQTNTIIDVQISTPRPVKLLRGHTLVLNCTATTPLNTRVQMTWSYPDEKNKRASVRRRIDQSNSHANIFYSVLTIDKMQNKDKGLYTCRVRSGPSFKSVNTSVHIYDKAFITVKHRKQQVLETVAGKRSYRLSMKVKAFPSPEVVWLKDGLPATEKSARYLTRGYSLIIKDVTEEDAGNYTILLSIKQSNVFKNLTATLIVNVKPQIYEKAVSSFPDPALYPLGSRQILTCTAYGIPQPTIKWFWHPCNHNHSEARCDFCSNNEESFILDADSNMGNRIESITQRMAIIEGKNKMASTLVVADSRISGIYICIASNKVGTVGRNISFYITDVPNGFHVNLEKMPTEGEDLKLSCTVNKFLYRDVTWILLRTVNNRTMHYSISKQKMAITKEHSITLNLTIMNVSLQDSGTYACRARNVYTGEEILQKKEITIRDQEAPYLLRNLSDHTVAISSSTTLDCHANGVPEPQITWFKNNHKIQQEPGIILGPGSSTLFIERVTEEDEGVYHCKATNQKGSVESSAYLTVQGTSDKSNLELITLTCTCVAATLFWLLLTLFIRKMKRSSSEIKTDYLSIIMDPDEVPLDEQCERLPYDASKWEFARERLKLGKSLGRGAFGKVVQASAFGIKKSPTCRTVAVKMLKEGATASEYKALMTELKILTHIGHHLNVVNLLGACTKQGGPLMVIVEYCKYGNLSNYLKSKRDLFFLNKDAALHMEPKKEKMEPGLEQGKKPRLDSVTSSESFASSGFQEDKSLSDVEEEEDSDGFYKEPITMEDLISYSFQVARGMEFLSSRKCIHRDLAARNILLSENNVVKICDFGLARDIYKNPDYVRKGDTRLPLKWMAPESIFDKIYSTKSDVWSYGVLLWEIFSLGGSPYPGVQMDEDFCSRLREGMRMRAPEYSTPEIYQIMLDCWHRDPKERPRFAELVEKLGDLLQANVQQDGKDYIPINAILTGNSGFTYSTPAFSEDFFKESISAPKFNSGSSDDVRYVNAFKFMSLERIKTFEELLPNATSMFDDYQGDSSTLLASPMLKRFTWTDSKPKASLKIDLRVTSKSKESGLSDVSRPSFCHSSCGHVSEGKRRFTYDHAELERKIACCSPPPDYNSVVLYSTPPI

[4] = molecular target: EGFR L858R (Homo sapiens, UniProt P00533, L858R); experiment: Anti-protein kinase activity, EGFR L858R; type: biochemical; settings: read-out: Anti-protein kinase activity (IC50) EGFR L858R
[5] = molecular target: EGFR WT (Homo sapiens, UniProt P00533); experiment: Anti-protein kinase activity, EGFR WT; type: biochemical; settings: for IC50: read-out: Anti-protein kinase activity (IC50) EGFR WT
[6] = Solubility in water; type: physicochemical
[7] = molecular target: Abl WT (Homo sapiens, UniProt P00519); experiment: Anti-protein kinase activity, Abl WT; type: biochemical; settings: read-out: Anti-protein kinase activity (IC50) Abl WT
[8] = molecular target: c-Met (Homo sapiens, UniProt P08581); experiment: Anti-protein kinase activity, c-Met; type: biochemical; settings: for IC50: read-out: Anti-protein kinase activity (IC50) c-Met; for percentage of inactivated c-Met: 1 μM of compound used as inhibitor
Sequence of c-Met (P08581 25-1390): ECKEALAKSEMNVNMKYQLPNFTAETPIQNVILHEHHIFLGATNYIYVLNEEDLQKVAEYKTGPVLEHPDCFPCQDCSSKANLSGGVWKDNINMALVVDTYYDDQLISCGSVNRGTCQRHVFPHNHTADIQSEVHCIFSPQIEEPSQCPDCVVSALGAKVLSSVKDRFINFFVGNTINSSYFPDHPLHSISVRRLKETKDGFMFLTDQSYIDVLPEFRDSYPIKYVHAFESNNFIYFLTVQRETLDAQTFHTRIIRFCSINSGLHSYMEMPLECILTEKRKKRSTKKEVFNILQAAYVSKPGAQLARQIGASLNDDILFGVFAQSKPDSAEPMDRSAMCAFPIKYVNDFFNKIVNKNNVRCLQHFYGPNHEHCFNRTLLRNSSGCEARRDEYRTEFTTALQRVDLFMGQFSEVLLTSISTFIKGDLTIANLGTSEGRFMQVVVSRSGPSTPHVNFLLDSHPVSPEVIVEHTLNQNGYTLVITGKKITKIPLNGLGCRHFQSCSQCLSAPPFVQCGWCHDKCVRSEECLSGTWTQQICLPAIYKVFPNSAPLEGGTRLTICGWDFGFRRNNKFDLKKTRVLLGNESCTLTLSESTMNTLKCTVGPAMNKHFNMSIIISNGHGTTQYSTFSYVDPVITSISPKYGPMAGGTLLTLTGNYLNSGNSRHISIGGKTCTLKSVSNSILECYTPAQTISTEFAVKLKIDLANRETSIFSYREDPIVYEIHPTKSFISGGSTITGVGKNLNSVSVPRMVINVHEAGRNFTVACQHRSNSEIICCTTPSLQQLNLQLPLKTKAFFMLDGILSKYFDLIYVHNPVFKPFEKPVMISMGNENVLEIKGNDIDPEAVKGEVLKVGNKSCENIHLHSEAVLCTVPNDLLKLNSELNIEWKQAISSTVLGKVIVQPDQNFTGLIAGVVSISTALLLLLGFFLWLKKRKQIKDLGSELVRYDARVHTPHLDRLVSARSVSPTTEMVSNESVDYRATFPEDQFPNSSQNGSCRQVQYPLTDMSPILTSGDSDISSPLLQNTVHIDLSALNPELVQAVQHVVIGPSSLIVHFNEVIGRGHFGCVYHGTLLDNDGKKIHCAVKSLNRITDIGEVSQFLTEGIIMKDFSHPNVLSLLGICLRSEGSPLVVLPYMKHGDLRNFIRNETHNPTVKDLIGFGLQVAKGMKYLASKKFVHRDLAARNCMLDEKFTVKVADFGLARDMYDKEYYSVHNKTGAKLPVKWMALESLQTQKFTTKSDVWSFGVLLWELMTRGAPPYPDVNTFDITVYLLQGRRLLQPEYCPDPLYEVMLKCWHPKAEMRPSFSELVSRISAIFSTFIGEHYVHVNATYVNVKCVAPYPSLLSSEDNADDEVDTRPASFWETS
Procedure, shortened: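 ELISA kinase-kit format, run in duplicate. Met positive-control enzyme (10 μL of 0.1 unit/μL) goes into wells on ice, with kinase assay buffer containing the test compound. Kinase reaction buffer starts the reaction, 60 min at 30 °C. After washing, HRP-conjugated detection antibody PY-39 is added for 60 min at room temperature, then substrate reagent for 5–15 min, then stop solution. Absorbance is read at 450/540 nm within 30 min.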

[9] = test system: tyrosine kinases; settings: previously synthesized and tested; no reference given; cited from earlier work

Molecule | IC50 [1] | IC50 [2] | IC50 [3] | IC50 [4] | IC50 [5] | solubility in water [6] | IC50 [7] | IC50 [8] | anti-c-Met activity (in words) [8] | percentage of inactivated c-Met [8] | inhibitory activity as tyrosine kinases inhibitor [9] | inhibition of EGFR WT (in words) [5] | percentage of inactivated EGFR WT ([5]; 1 μM of compound used as inhibitor)
2,15-Diaza-2,15-diheptanoyl[3.3](2,2’)(4,4’-bithiazolophane) [compound 3] | > 1 µM | > 1 µM | > 1 µM | > 1 µM | > 1 µM | only slightly soluble in water | > 1 µM | > 1 µM |  |  |  |  | 
2,15-diaza[3.3](2,2’)(4,4’-bithiazolophanium) dichloride [compound 2] | > 1 µM | > 1 µM | > 1 µM | > 1 µM | > 1 µM | almost freely soluble in water | > 1 µM | > 1 µM | showed anti-c-Met activity | 33% |  |  | 
2,6-di(thiazol-4-yl)pyridinophane [compound 5] |  |  |  |  |  |  |  |  |  |  | didn’t show any inhibitory activity |  | 
CC(C)COC(=O)N1Cc2nc(cs2)-c2csc(n2)CN(C(=O)OCC(C)C)Cc2nc(cs2)-c2csc(n2)C1 [compound 4, 2,15-Bis(isobutoxycarbonyl)-2,15-diaza[3.3](2,2’)(4,4’-bithiazolophane)] | > 1 µM | > 1 µM | > 1 µM | > 1 µM | > 1 µM | only slightly soluble in water | > 1 µM | > 1 µM | showed anti-c-Met activity | 5% |  |  | 
2,15-diaza-2,15-bis(tert-butoxycarbonyl)[3.3](2,2’)(4,4’-bithiazolophane) [compound 1] | > 1 µM | > 1 µM | > 1 µM | > 1 µM | > 1 µM | only slightly soluble in water | > 1 µM | 0.603 µM |  | 59% |  | partial inhibition | 44%

From PMC7887132 (Chemistry (Weinheim an der Bergstrasse, Germany), 2020)
